For assay [1], the target named is T1, Metabotropic glutamate receptor 2 (Homo sapiens, UniProt Q14416). Kind of assay: Agonist activity at human mGlu2 receptor expressed in HEK293 cells co-expressing Gqo5 assessed as increase in intracellular Ca2+ mobilization incubated for 1 hr by Fluo-4 dye based fluorescence assay. It counts as functional, cell-based. On the technique in general: Calcium assays in cells follow changes in intracellular calcium, usually with a dye or a luminescent sensor.

Assay [2] concerns the target T1, Metabotropic glutamate receptor 2. As to the kind of experiment: Positive modulator activity at human mGlu2 receptor expressed in HEK293 cells co-expressing Gqo5 assessed as increase in intracellular Ca2+ mobilization incubated for 1 hr in presence of EC20 glutamate by Fluo-4 dye based fluorescence assay. It counts as functional, cell-based.
Assay [3] concerns the target T2, 5-hydroxytryptamine receptor 2A (Homo sapiens, UniProt P28223). Kind of assay: Antagonist activity at human 5HT2A receptor expressed in HEK293 cells assessed as inhibition of 5HT-induced intracellular Ca2+ mobilization incubated for 1 hr by Fluo-4 dye based fluorescence assay. It counts as functional, cell-based.
The target of assay [4] is T3, 5-hydroxytryptamine receptor 2A/Metabotropic glutamate receptor 2 (Homo sapiens, UniProt P28223+Q14416). As to the kind of experiment: Agonist activity at human 5HT2A/mGlu2 receptor expressed in HEK293 cells co-expressing Gqo5 assessed as increase in intracellular Ca2+ mobilization incubated for 1 hr by Fluo-4 dye based fluorescence assay. It counts as functional, cell-based.
T3 sequence (P28223 whole entry): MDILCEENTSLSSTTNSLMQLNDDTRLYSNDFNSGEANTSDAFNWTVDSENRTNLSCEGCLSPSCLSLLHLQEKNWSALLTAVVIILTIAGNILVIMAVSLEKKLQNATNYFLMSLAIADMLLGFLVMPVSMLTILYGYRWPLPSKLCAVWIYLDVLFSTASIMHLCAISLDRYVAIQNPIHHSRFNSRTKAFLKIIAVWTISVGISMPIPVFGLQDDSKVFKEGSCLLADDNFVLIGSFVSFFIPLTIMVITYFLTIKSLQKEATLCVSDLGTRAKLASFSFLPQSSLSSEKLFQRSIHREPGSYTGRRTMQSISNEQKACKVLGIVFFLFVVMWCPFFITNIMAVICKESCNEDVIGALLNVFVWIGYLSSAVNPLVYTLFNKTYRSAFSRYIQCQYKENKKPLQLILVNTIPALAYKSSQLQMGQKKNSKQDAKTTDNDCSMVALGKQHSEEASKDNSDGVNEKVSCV
T3 sequence (Q14416 whole entry): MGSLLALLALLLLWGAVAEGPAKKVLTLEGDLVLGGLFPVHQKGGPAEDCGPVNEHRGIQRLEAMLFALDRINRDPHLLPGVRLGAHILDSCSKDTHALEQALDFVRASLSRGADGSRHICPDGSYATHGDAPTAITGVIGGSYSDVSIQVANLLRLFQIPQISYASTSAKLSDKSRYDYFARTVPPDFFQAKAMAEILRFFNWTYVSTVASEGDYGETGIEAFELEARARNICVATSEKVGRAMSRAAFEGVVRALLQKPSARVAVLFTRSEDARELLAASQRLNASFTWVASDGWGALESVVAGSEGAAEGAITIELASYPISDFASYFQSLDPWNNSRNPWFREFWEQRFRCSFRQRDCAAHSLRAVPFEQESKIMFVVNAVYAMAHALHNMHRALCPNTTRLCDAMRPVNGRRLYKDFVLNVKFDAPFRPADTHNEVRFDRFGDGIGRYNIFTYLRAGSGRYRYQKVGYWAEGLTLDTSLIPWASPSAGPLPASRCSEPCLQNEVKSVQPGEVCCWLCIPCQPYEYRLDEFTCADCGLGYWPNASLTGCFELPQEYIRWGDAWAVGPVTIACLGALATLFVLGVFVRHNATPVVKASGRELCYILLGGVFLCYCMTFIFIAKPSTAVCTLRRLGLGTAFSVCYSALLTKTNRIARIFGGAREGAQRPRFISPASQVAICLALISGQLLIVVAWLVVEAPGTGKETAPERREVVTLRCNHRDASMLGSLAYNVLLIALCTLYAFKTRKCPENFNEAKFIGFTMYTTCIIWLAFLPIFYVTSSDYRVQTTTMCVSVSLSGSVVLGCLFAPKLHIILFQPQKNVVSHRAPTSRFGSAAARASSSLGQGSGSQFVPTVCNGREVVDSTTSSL

For assay [5], the target named is T3, 5-hydroxytryptamine receptor 2A/Metabotropic glutamate receptor 2. Kind of assay: Positive modulator activity at human 5HT2A/mGlu2 receptor expressed in HEK293 cells co-expressing Gqo5 assessed as increase in intracellular Ca2+ mobilization incubated for 1 hr by Fluo-4 dye based fluorescence assay 5HT2A_HUMAN/GRM2_HUMAN P28223/Q14416. It counts as functional, cell-based.

Assay [6] shares this target. Kind of assay: Antagonist activity at human 5HT2A/mGlu2 receptor expressed in HEK293 cells assessed as inhibition of 5HT-induced intracellular Ca2+ mobilization incubated for 1 hr by Fluo-4 dye based fluorescence assay 5HT2A_HUMAN/GRM2_HUMAN P28223/Q14416. It counts as functional, cell-based.
Assay [7] has the same target. As to the kind of experiment: Antagonist activity at human 5HT2A/mGlu2 receptor expressed in HEK293 cells co-expressing Gqo5 assessed as inhibition of glutamate-induced intracellular Ca2+ mobilization incubated for 1 hr by Fluo-4 dye based fluorescence assay 5HT2A_HUMAN/GRM2_HUMAN P28223/Q14416. It counts as functional, cell-based.
Assay [8] shares this target. As to the kind of experiment: Antagonist activity at human 5HT2A/mGlu2 receptor expressed in HEK293 cells co-expressing Gqo5 assessed as inhibition of 5HT-induced intracellular Ca2+ mobilization incubated for 1 hr by Fluo-4 dye based fluorescence assay 5HT2A_HUMAN/GRM2_HUMAN P28223/Q14416. It counts as functional, cell-based.
For assay [9], the target named is T2, 5-hydroxytryptamine receptor 2A. Kind of assay: Displacement of [3H]-ketanserin from human HT2A receptor expressed in HEK293 cell membranes incubated for 2 hrs by scintillation counting method. An outline of the steps: (§1)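 Membranes from stable HEK293 lines were homogenized and centrifuged twice at 50.000g, 4 °C, then resuspended in 50 mM Tris-HCl, 10 mM MgCl2, 0.1 mM EDTA, pH 7.4. Competition used fixed [3H]ketanserin ~1.5 nM (1.3−1.8 nM) against varied test compound, with bound/free kept <10%. Incubation ran 2 h at rt with shaking, followed by GF/C filtration. Ki was obtained by Cheng−Prusoff using saturation KD. Three independent experiments, each in duplicate.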
(In general: Displacement assays read how much labelled ligand stays bound in the presence of the test substance.)

In assay [10] the target is T3, 5-hydroxytryptamine receptor 2A/Metabotropic glutamate receptor 2. As to the kind of experiment: Displacement of [3H]-ketanserin from human 5HT2A/mGlu2 receptor expressed in HEK293 cell membranes incubated for 2 hrs by scintillation counting method. An outline of the steps:
as §1

Assay [11] has the same target. As to the kind of experiment: Displacement of [3H]-ketanserin from human 5HT2A/mGlu2 receptor expressed in HEK293 cell co-expressing Gqo5 membranes incubated for 2 hrs by scintillation counting method. It counts as cell-based. An outline of the steps:
as §1

We go through 11 compounds from ChEMBL document CHEMBL4622985, “Design, Synthesis, and Pharmacological Characterization of Heterobivalent Ligands for the Putative 5-HT2A/mGlu2 Receptor Complex” (J Med Chem, 2020).

T1 sequence (Q14416 whole entry): as above
T2 sequence (P28223 whole entry): as the sequence (P28223 whole entry) above

With `COc1ccccc1C1CCN(c2ccn3c(CC4CC4)nnc3c2Cl)CC1`, the EC50 in assay [1] (read-out: EC50) is 37 nM; in [1] (read-out: pEC50 (converted)) it was 35.5 nM; in [2] (read-out: EC50) it was 5.2 nM; in [4] (read-out: EC50), 210 nM; in [5], 19 nM. Also, the IC50 came to 1300 nM in assay [3] (read-out: IC50) and 10000 nM in assay [6] (read-out: IC50).

As for `COc1c(OCCOCCOCCOCCOCCOc2ccc(C3CCN(c4ccn5c(CC6CC6)nnc5c4Cl)CC3)cc2)cccc1C(=O)C1CCN(CCc2ccc(F)cc2)CC1`, the EC50 in [1] (read-out: EC50) was 1600 nM; in assay [2] (read-out: EC50) it was 510 nM; in assay [4] (read-out: EC50) it was 10000 to 50000 nM. Moreover, the IC50 came to 450 nM in [3] (read-out: IC50), 1900 nM in assay [7], 2400 nM in assay [8] and 1000 nM in assay [6] (read-out: IC50). Also, the Ki in assay [9] (read-out: Ki) worked out at 130 nM; in assay [10] (read-out: Ki), 180 nM; in assay [11] (read-out: Ki), 320 nM.

On to `COc1c(OCCOCCOCCOCCOCCOCCOCCOCCOCCOCCOCCOCCOc2ccc(C3CCN(c4ccn5c(CC6CC6)nnc5c4Cl)CC3)cc2)cccc1C(=O)C1CCN(CCc2ccc(F)cc2)CC1`, for which the values for the EC50 in [1] (read-out: EC50), in [2] (read-out: EC50) and in [4] (read-out: EC50) were 2500 nM, 480 nM and 10000 to 50000 nM, respectively. Further, the IC50 was found to be 520 nM in [3] (read-out: IC50), 700 nM in assay [7], 380 nM in assay [8] and 1600 nM in assay [6] (read-out: IC50). Further, the figures for the Ki in assay [9] (read-out: Ki), in [10] (read-out: Ki) and in assay [11] (read-out: Ki) were 200 nM, 170 nM and 170 nM, respectively.

Consider `COCCOc1cccc(C(=O)C2CCN(CCc3ccc(F)cc3)CC2)c1OC`, for which the EC50 in assay [1] (read-out: EC50) is above 50000 nM; in [1] (read-out: pEC50 (converted)), above 50100 nM; in assay [2] (read-out: EC50), above 50000 nM; in assay [2] (read-out: pEC50 (converted)), above 50100 nM; in assay [4] (read-out: EC50), above 50000 nM; in assay [4] (read-out: pEC50 (converted)) it was above 50100 nM. In addition, the IC50 in [3] (read-out: IC50) came out at 9.3 nM; in assay [7], 29 nM; in assay [8], 23 nM; in [6] (read-out: IC50), 16 nM. Further, the figures for the Ki in [9] (read-out: Ki), in assay [10] (read-out: Ki) and in assay [11] (read-out: Ki) were 3 nM, 6.5 nM and 13 nM, respectively.

With `COc1cccc(C(=O)C2CCN(CCc3ccc(F)cc3)CC2)c1OC`, the EC50 in assay [1] (read-out: EC50) was above 50000 nM; in assay [1] (read-out: pEC50 (converted)) it was above 50100 nM; in assay [2] (read-out: EC50), above 50000 nM; in assay [2] (read-out: pEC50 (converted)), above 50100 nM; in [4] (read-out: EC50), above 50000 nM; in assay [4] (read-out: pEC50 (converted)), above 50100 nM. For the same compound, the IC50 is 0.81 nM in assay [3] (read-out: IC50), 24 nM in [7], 5.4 nM in [8] and 6.2 nM in assay [6] (read-out: IC50). Also, the values for the Ki in [9] (read-out: Ki), in [10] (read-out: Ki) and in assay [11] (read-out: Ki) were 0.52 nM, 3 nM and 8.7 nM, respectively.

Regarding `COc1c(OCCOCCOCCOCCOCCOCCOc2ccc(C3CCN(c4ccn5c(CC6CC6)nnc5c4Cl)CC3)cc2)cccc1C(=O)C1CCN(CCc2ccc(F)cc2)CC1`, the values for the EC50 in assay [1] (read-out: EC50), in assay [2] (read-out: EC50) and in assay [4] (read-out: EC50) were 1200 nM, 530 nM and 10000 to 50000 nM, respectively. The IC50 worked out at 270 nM in assay [3] (read-out: IC50), 890 nM in assay [7], 420 nM in [8] and 510 nM in assay [6] (read-out: IC50). Besides, the Ki in [9] (read-out: Ki) stood at 100 nM; in assay [10] (read-out: Ki) it was 120 nM; in assay [11] (read-out: Ki) it was 190 nM.

Take `COc1c(OCCOCCOCCOCCOc2ccc(C3CCN(c4ccn5c(CC6CC6)nnc5c4Cl)CC3)cc2)cccc1C(=O)C1CCN(CCc2ccc(F)cc2)CC1`: the EC50 in assay [1] (read-out: EC50) is 550 nM; in assay [2] (read-out: EC50), 330 nM; in assay [4] (read-out: EC50), 10000 to 50000 nM. The IC50 was 280 nM in [3] (read-out: IC50); 288 nM in assay [3] (read-out: pIC50 (converted)); 990 nM in [7]; 800 nM in assay [8]; 1700 nM in [6] (read-out: IC50); 1550 nM in assay [6] (read-out: pIC50 (converted)). In addition, the Ki in assay [9] (read-out: Ki) stood at 33 nM; in [10] (read-out: Ki), 100 nM; in assay [11] (read-out: Ki), 110 nM.

Regarding `COc1c(OCCOCCOCCOCCOCCOCCOCCOCCOCCOCCOc2ccc(C3CCN(c4ccn5c(CC6CC6)nnc5c4Cl)CC3)cc2)cccc1C(=O)C1CCN(CCc2ccc(F)cc2)CC1`, the EC50 was 1200 nM in assay [1] (read-out: EC50), 320 nM in [2] (read-out: EC50) and 10000 to 50000 nM in [4] (read-out: EC50). Moreover, the IC50 is 300 nM in assay [3] (read-out: IC50); 1200 nM in assay [7]; 140 nM in [8]; 300 nM in assay [6] (read-out: IC50); 309 nM in assay [6] (read-out: pIC50 (converted)). For the same compound, the Ki in assay [9] (read-out: Ki) was 79 nM; in [10] (read-out: Ki), 70 nM; in [10] (read-out: pKi (converted)) it was 72.4 nM; in assay [11] (read-out: Ki), 120 nM.

On to `COc1c(OCCOCCOCCOc2ccc(C3CCN(c4ccn5c(CC6CC6)nnc5c4Cl)CC3)cc2)cccc1C(=O)C1CCN(CCc2ccc(F)cc2)CC1`, for which the EC50 was 900 nM in assay [1] (read-out: EC50), 320 nM in assay [2] (read-out: EC50) and 10000 to 50000 nM in assay [4] (read-out: EC50). Further, the IC50 in assay [3] (read-out: IC50) was 1200 nM; in assay [7], 5300 nM; in assay [8] it was 9900 nM; in assay [6] (read-out: IC50), 7900 nM. For the same compound, the results for the Ki in assay [9] (read-out: Ki), in assay [10] (read-out: Ki) and in assay [11] (read-out: Ki) were 360 nM, 840 nM and 1040 nM, respectively.

Consider `COc1c(OCCOCCOCCOCCOCCOCCOCCOCCOc2ccc(C3CCN(c4ccn5c(CC6CC6)nnc5c4Cl)CC3)cc2)cccc1C(=O)C1CCN(CCc2ccc(F)cc2)CC1`, for which the EC50 in assay [1] (read-out: EC50) was 1600 nM; in assay [2] (read-out: EC50) it was 510 nM; in assay [4] (read-out: EC50), 10000 to 50000 nM. For the same compound, the IC50 in assay [3] (read-out: IC50) is 410 nM; in assay [7] it was 660 nM; in assay [8] it was 470 nM; in assay [6] (read-out: IC50), 270 nM. The Ki was 110 nM in assay [9] (read-out: Ki); 120 nM in [9] (read-out: pKi (converted)); 120 nM in assay [10] (read-out: Ki); 160 nM in assay [11] (read-out: Ki); 132 nM in [11] (read-out: pKi (converted)).

For `COc1c(O)cccc1C(=O)C1CCN(CCc2ccc(F)cc2)CC1`, the EC50 in [1] (read-out: EC50) is above 50000 nM; in [1] (read-out: pEC50 (converted)), above 50100 nM; in [2] (read-out: EC50), above 50000 nM; in assay [2] (read-out: pEC50 (converted)), above 50100 nM; in assay [4] (read-out: EC50), above 50000 nM; in assay [4] (read-out: pEC50 (converted)) it was above 50100 nM. Besides, the IC50 worked out at 11 nM in assay [3] (read-out: IC50), 23 nM in [7], 22 nM in [8] and 9.2 nM in assay [6] (read-out: IC50).
